Active and inactive are the calls of the source. No cut-off for these calls is given here.
Assays:
[1] = Stability of compound in fasted state stimulated intestinal fluid at pH 7.4 assessed as rate of compound hydrolysis in presence of 40 mg/ml pancreatin by HPLC-UV assay; format: ADME; conditions: simulated gi fluid
Procedure, shortened: (§1)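 HCl buffer with pepsin or phosphate buffer with pancreatin (10 or 40 mg/ml), preincubated at 37 °C. Drug stock (50 µM in ethanol/fasted state intestinal fluid 1:9) added and shaken at 37 °C, 650 rpm. Samples quenched with ice-cold acetonitrile containing 0.5% formic acid, centrifuged at 2 °C, and the supernatant assayed by HPLC-UV. Three experiments.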

[2] = Antioxidant activity in Sprague-Dawley rat Cerebral cortex neuron assessed as total oxidative stress level by measuring H2O2 equivalents at 25 uM after 24 hrs (reference value: 2.3 +/- 0.3 umol/L); format: functional
Procedure, shortened: (§2)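 Primary cerebral cortex neurons from rat fetuses, grown on poly-D-lysine in neurobasal medium with fetal calf serum (5% CO2, 37 °C), tested after 8 days in culture. Compounds in DMSO (0.5%) or sterile water were added and incubated 24 h at 37 °C. Cells were washed in ice-cold PBS and homogenized in 0.9% saline. Intracellular TAC (Trolox equiv.) and TOS (H2O2 equiv.) were read by kit. Ascorbic acid 10 µM (TAC) and H2O2 25 µM (TOS) served as positive controls. Four independent experiments.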

[3] = Cytotoxicity against Sprague-Dawley rat Cerebral cortex neuron assessed as LDH activity at 50 uM incubated for 24 hrs by LDH assay (reference value: […]); format: tissue-based
Procedure, shortened: (§3)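 Primary fetal rat cortical neurons, matured 8 days on poly-D-lysine, exposed 24 h at 37 °C to compound (0.1–100 µM; DMSO 0.5% or water vehicle). LDH released into 100 µl culture medium was measured by kit as the rate of NAD+ reduction (absorbance increase at 490 nm). Positive control was mitomycin C. Four independent experiments.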

[4] = Stability of compound in rat plasma assessed as rate of compound hydrolysis by HPLC-UV assay; format: ADME, cell-free
Procedure, shortened: (§4)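 Citrated human or rat plasma diluted to 80% with 0.02 M phosphate buffer pH 7.4, 37 °C with shaking. Compound added from a 1 mg/ml acetonitrile stock. Aliquots deproteinized with 0.01 M HCl in methanol, centrifuged, and analyzed by HPLC-UV (C8 column, KH2PO4/methanol pH 2.5, 220 nm). Remaining intact compound plotted against time. Three experiments.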

[5] = Cytotoxicity against Sprague-Dawley rat Cerebral cortex neuron assessed as LDH activity at 25 uM incubated for 24 hrs by LDH assay (reference value: […]); format: tissue-based; procedure, shortened: as §3
Cavia porcellus = organism: Cavia porcellus; test: Selectivity ratio of Ki for displacement of [3H]-DTG from sigma2 receptor in guinea pig brain membrane to Ki for displacement of [3H]-(+)-pentazocine from sigma1 receptor in guinea pig brain membrane; format: cell membranes
[6] = Stability of compound in fasted state stimulated intestinal fluid at pH 7.4 assessed as rate of compound hydrolysis in presence of 10 mg/ml pancreatin by HPLC-UV assay; format: ADME; conditions: simulated gi fluid; procedure, shortened: as §1
[7] = Cytotoxicity against Sprague-Dawley rat Cerebral cortex neuron assessed as LDH activity at 0.1 uM incubated for 24 hrs by LDH assay (reference value: […]); format: tissue-based; procedure, shortened: as §3
[8] = Stability of compound in human plasma assessed as half life by HPLC-UV assay; format: ADME, cell-free; procedure, shortened: as §4
[9] = Cytotoxicity against Sprague-Dawley rat Cerebral cortex neuron assessed as cell viability at 0.1 uM incubated for 24 hrs by MTT assay relative to control; format: tissue-based; conditions: cerebral cortex neurons, read-out: Activity
Procedure, shortened: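 Primary fetal rat cortical neurons, matured 8 days, treated 24 h at 37 °C with compound (0.1–100 µM; 0.5% DMSO or water vehicle). MTT 0.7 mg/ml was then added for 30 min at 37 °C, and formazan was extracted with isopropanol/formic acid (95:5) and read at 560 nm. Untreated control was set as 100% viability. Four independent experiments.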

[10] = Stability of compound in fasted state stimulated intestinal fluid at pH 1.3 assessed as rate of compound hydrolysis in presence of 40 mg/ml pepsin by HPLC-UV assay; format: ADME; conditions: isolated protein; procedure, shortened: as §1
[11] = target: Sigma non-opioid intracellular receptor 1 (Cavia porcellus, UniProt Q60492); test: Displacement of [3H]-(+)-pentazocine from sigma1 receptor in guinea pig brain membrane incubated for 150 mins by liquid scintillation counting method; format: cell membranes
Procedure, shortened: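 Guinea pig brain membranes (500 µg protein) in 50 mM Tris-HCl pH 7.4 with 3 nM [3H]-(+)-pentazocine. […] Incubated 150 min at 37 °C, then filtered on PEI-soaked GF/B filters and counted by scintillation. Ki obtained by EBDA/LIGAND; three determinations.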

[12] = Displacement of [3H]-DTG from Sigma 2 receptor in guinea pig brain membrane incubated for 120 mins in presence of sigma1 blocker (+)-SKF-10047 by liquid scintillation counting method; format: cell membranes, Cavia porcellus
[13] = Stability of compound in phosphate buffer at pH 7.4 assessed as compound half life by HPLC-UV assay; format: physicochemical
Procedure, shortened: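 Chemical hydrolysis in 0.02 M HCl buffer pH 1.3 (non-enzymatic simulated gastric fluid) or 0.02 M phosphate buffer pH 7.4, each containing 20% acetonitrile, at 37 °C. Started by adding the 10^-4 M acetonitrile stock. Samples taken over time and analyzed by HPLC-UV at 220 nm. Rate constants are means of triplicates.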

[14] = Antioxidant activity in Sprague-Dawley rat Cerebral cortex neuron assessed as total oxidative stress level by measuring H2O2 equivalents at 0.1 uM after 24 hrs (reference value: 2.3 +/- 0.3 umol/L); format: functional; procedure, shortened: as §2
Mus musculus [15] = test: In vivo agonist activity at sigma 1 receptor in Swiss […] mouse assessed as modulation of morphine-induced analgesic effect by measuring tail flick latency at 1 mg/kg, ip preincubated for 45 mins followed by morphine treatment after 90 mins by radiant heat tail-flick method; format: functional, organism-based; conditions: time 135.0 min
Mus musculus [16] = test: In vivo agonist activity at sigma 1 receptor in Swiss […] mouse assessed as modulation of morphine-induced analgesic effect by measuring tail flick latency at 1 mg/kg, ip measured after 90 mins by radiant heat tail-flick method; format: functional, organism-based

Chain of Sigma non-opioid intracellular receptor 1 (Q60492 whole entry): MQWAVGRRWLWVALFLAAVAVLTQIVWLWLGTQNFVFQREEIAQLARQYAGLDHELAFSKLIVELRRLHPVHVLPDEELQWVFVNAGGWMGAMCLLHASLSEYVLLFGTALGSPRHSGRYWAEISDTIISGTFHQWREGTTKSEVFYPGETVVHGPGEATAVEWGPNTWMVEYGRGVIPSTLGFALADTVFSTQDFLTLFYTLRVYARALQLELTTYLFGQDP

| Structure (SMILES) | Drug degradation [1] | Drug degradation [4] | Ratio Ki (Cavia porcellus) | Drug degradation [6] | half-life [8] | Drug degradation [10] | Ki [11] | Ki [12] | half-life [13] | Activity [2] | Activity [3] | Activity [5] | Activity [7] | viability at 24 h, 0.1 µM [9] | Activity [14] | Activity (Mus musculus [15]) | Activity (Mus musculus [16]) |
| --- | --- | --- | --- | --- | --- | --- | --- | --- | --- | --- | --- | --- | --- | --- | --- | --- | --- |
| O=C(CCCCC1CCSS1)N1CCN(Cc2ccc(F)cc2)CC1 (stereo not drawn) | 0.021 h⁻¹ | 0.237 h⁻¹ | 448 | 0.009 h⁻¹ | 4.21 h | 0.019 h⁻¹ | 2.9 nM | 1300 nM | 81 h | 0.5 µmol/L | 0.34 mU/ml | 0.32 mU/ml | 0.3 mU/ml | 99.3% | 0.4 µmol/L | Active | inactive |
| O=C(CCCCC1CCSS1)OC1CCN(Cc2ccccc2)CC1 (stereo not drawn) | 7.615 h⁻¹ |  |  | 2.389 h⁻¹ | 0.43 h | 0.028 h⁻¹ |  |  | 40.5 h | 0.5 µmol/L | 0.3 mU/ml | 0.32 mU/ml | 0.3 mU/ml | 99.8% | 0.5 µmol/L | Active | inactive |
| COc1ccc(CN2CCC(OC(=O)CCCCC3CCSS3)CC2)cc1 (stereo not drawn) | 0.245 h⁻¹ | 1.506 h⁻¹ | 484 | 0.249 h⁻¹ | 0.61 h | 0.031 h⁻¹ | 3.1 nM | 1500 nM | 37 h | 0.5 µmol/L | 0.34 mU/ml | 0.32 mU/ml | 0.28 mU/ml | 99.5% | 0.5 µmol/L |  |  |

The next lines start with results.

| Drug degradation [1] | Drug degradation [4] | Ratio Ki (Cavia porcellus) | Drug degradation [6] | half-life [8] | Drug degradation [10] | Ki [11] | Ki [12] | half-life [13] | Structure (SMILES) | Activity [2] | Activity [3] | Activity [5] | Activity [7] | viability at 24 h, 0.1 µM [9] | Activity [14] | Activity (Mus musculus [15]) | Activity (Mus musculus [16]) |
| --- | --- | --- | --- | --- | --- | --- | --- | --- | --- | --- | --- | --- | --- | --- | --- | --- | --- |
| 0.017 h⁻¹ | 0.168 h⁻¹ | 432 | 0.011 h⁻¹ | 5.28 h | 0.029 h⁻¹ | 5.7 nM | 2460 nM | 238 h | COc1ccc(CN2CCN(C(=O)CCCCC3CCSS3)CC2)cc1 (stereo not drawn) | 0.5 µmol/L | 0.34 mU/ml | 0.29 mU/ml | 0.28 mU/ml | 98.1% | 0.4 µmol/L |  |  |
| 0.072 h⁻¹ |  |  | 0.031 h⁻¹ | 1.76 h | 0.01 h⁻¹ |  |  | 53.8 h | O=C(CCCCC1CCSS1)N1CCN(Cc2ccccc2)CC1 (stereo not drawn) | 0.5 µmol/L | 0.34 mU/ml | 0.32 mU/ml | 0.3 mU/ml | 99.4% | 0.5 µmol/L | Active | inactive |
|  | 1.238 h⁻¹ | 1580 |  | 0.81 h | 1.019 h⁻¹ | 4.1 nM | 6500 nM | 38 h | O=C(CCCCC1CCSS1)OC1CCN(Cc2ccc(F)cc2)CC1 (stereo not drawn) | 0.4 µmol/L | 0.32 mU/ml | 0.3 mU/ml | 0.3 mU/ml | 97.5% | 0.4 µmol/L | Active | inactive |
